Laboratory results as given in ChEMBL document CHEMBL1250505, “Synthesis and biological property of some novel 1,3,4-oxadiazoles” (2010).

Tests used:
Type in all cases: functional
Staphylococcus aureus [1] = assay: Antibacterial activity against Staphylococcus aureus at 100 ug/ml after 24 to 48 hrs by cup-plate method; conditions: read-out: IZ
How it was run: (§1)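 Sterile nutrient agar cooled to […] and seeded with 18-24 h sub-cultures, then poured at about 45-50 mL per dish. Wells cut with a 6 mm sterile cork borer and filled with 0.1 mL of each of two test dilutions. Plates incubated inverted at 37 °C for 24–48 h; inhibition zone diameters measured in mm. Streptomycin and procaine penicillin served as standards.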

Pseudomonas aeruginosa [2] = assay: Antibacterial activity against Pseudomonas aeruginosa at 100 ug/ml after 24 to 48 hrs by cup-plate method; conditions: read-out: IZ; how it was run: as §1
Bacillus subtilis [3] = assay: Antibacterial activity against Bacillus subtilis at 100 ug/ml after 24 to 48 hrs by cup-plate method; conditions: read-out: IZ; how it was run: as §1
Escherichia coli [4] = assay: Antibacterial activity against Escherichia coli at 100 ug/ml after 24 to 48 hrs by cup-plate method; conditions: read-out: IZ; how it was run: as §1
Mus musculus [5] = assay: Analgesic activity in albino mouse assessed as paw licking latency at 100 mg/kg after 0.5 hrs by Eddy's hot plate method
How it was run: (§2)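 Albino mice of either sex, fasted 24 h, 6 per group. Compounds given at 100 mg/kg; control group received 2% acacia suspension, standard group pentazocine 35 mg/kg. Hot plate held at 55 ± 1 °C. Reaction time is the time to lick a hind paw or leap off the plate, recorded at 0, 30, 60, 120 and 240 min after dosing.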

Escherichia coli [6] = assay: Antibacterial activity against Escherichia coli at 50 ug/ml after 24 to 48 hrs by cup-plate method; conditions: read-out: IZ; how it was run: as §1
Pseudomonas aeruginosa [7] = assay: Antibacterial activity against Pseudomonas aeruginosa at 50 ug/ml after 24 to 48 hrs by cup-plate method; conditions: read-out: IZ; how it was run: as §1
Staphylococcus aureus [8] = assay: Antibacterial activity against Staphylococcus aureus at 50 ug/ml after 24 to 48 hrs by cup-plate method; conditions: read-out: IZ; how it was run: as §1
Bacillus subtilis [9] = assay: Antibacterial activity against Bacillus subtilis at 50 ug/ml after 24 to 48 hrs by cup-plate method; conditions: read-out: IZ; how it was run: as §1
Mus musculus [10] = assay: Analgesic activity in albino mouse assessed as paw licking latency at 100 mg/kg after 2 hrs by Eddy's hot plate method; how it was run: as §2
Mus musculus [11] = assay: Analgesic activity in albino mouse assessed as paw licking latency at 100 mg/kg after 4 hrs by Eddy's hot plate method; how it was run: as §2
Mus musculus [12] = assay: Analgesic activity in albino mouse assessed as paw licking latency at 100 mg/kg after 1 hr by Eddy's hot plate method; how it was run: as §2

SMILES	zone of inhibition at 100 µg/mL (Staphylococcus aureus [1])	zone of inhibition at 100 µg/mL (Pseudomonas aeruginosa [2])	zone of inhibition at 100 µg/mL (Bacillus subtilis [3])	zone of inhibition at 100 µg/mL (Escherichia coli [4])	Time (Mus musculus [5])	zone of inhibition at 50 µg/mL (Escherichia coli [6])	zone of inhibition at 50 µg/mL (Pseudomonas aeruginosa [7])	zone of inhibition at 50 µg/mL (Staphylococcus aureus [8])	zone of inhibition at 50 µg/mL (Bacillus subtilis [9])	Time (Mus musculus [10])	Time (Mus musculus [11])	Time (Mus musculus [12])
COc1ccccc1-c1cccc(-c2n[nH]c(=S)o2)c1	18 mm	18 mm	21 mm	18 mm	4.94 s	12 mm	11 mm	11 mm	10 mm	7.61 s	6.28 s	5.84 s
Fc1ccccc1-c1cccc(-c2n[nH]c(=S)o2)c1	20 mm	21 mm	19 mm	19 mm	4.99 s	15 mm	18 mm	15 mm	12 mm	5.38 s	5.04 s	5.24 s
S=c1[nH]nc(-c2cccc(-c3cccc(Cl)c3)c2)o1	11 mm	14 mm	9 mm	16 mm	4.71 s	11 mm	9 mm	10 mm	13 mm	5.01 s	5.08 s	4.84 s
N#CCCCSc1nnc(-c2cccc(-c3ccccc3F)c2)o1	16 mm	20 mm	18 mm	21 mm	4.54 s	17 mm	16 mm	11 mm	12 mm	4.92 s	4.49 s	4.71 s
N#CCCCSc1nnc(-c2cccc(-c3cccc(Cl)c3)c2)o1	15 mm	16 mm	16 mm	17 mm	4.51 s	10 mm	12 mm	10 mm	8 mm	5.12 s	4.71 s	4.77 s
COc1ccc(F)cc1-c1cccc(-c2n[nH]c(=S)o2)c1	17 mm	19 mm	19 mm	20 mm	5.22 s	8 mm	14 mm	12 mm	12 mm	8.41 s	6.35 s	5.74 s
COC(=O)CCCSc1nnc(-c2cccc(-c3cc(F)ccc3OC)c2)o1	16 mm	19 mm	18 mm	18 mm	4.75 s	15 mm	13 mm	10 mm	13 mm	6.01 s	6.01 s	5.11 s
COC(=O)CCCSc1nnc(-c2cccc(-c3ccccc3OC)c2)o1	14 mm	21 mm	15 mm	16 mm	5.01 s	7 mm	18 mm	9 mm	11 mm	6.58 s	6.21 s	5.21 s
COC(=O)CCCSc1nnc(-c2cccc(-c3ccccc3F)c2)o1	17 mm	21 mm	16 mm	16 mm	4.53 s	9 mm	13 mm	15 mm	9 mm	4.84 s	4.49 s	4.62 s
COC(=O)CCCSc1nnc(-c2cccc(-c3cccc(Cl)c3)c2)o1	16 mm	18 mm	18 mm	19 mm	4.96 s	18 mm	6 mm	10 mm	11 mm	6.58 s	5.59 s	5.36 s
COc1ccc(F)cc1-c1cccc(-c2nnc(SCCCCF)o2)c1	15 mm	15 mm	17 mm	19 mm	4.35 s	12 mm	7 mm	12 mm	10 mm	4.72 s	4.55 s	4.48 s
COc1ccccc1-c1cccc(-c2nnc(SCCCCF)o2)c1	21 mm	15 mm	20 mm	16 mm	4.9 s	12 mm	6 mm	15 mm	15 mm	6.17 s	6.01 s	5.01 s
FCCCCSc1nnc(-c2cccc(-c3ccccc3F)c2)o1	20 mm	18 mm	22 mm	19 mm	4.62 s	13 mm	17 mm	13 mm	20 mm	4.87 s	4.47 s	4.69 s
FCCCCSc1nnc(-c2cccc(-c3cccc(Cl)c3)c2)o1	12 mm	20 mm	20 mm	15 mm	5.56 s	12 mm	15 mm	5 mm	15 mm	8.35 s	6.44 s	5.79 s
COc1ccc(F)cc1-c1cccc(-c2nnc(SCCCC#N)o2)c1	13 mm	18 mm	18 mm	18 mm	4.92 s	10 mm	15 mm	7 mm	7 mm	4.99 s	4.74 s	4.86 s
COc1ccccc1-c1cccc(-c2nnc(SCCCC#N)o2)c1	18 mm	20 mm	20 mm	20 mm	5.25 s	10 mm	9 mm	12 mm	17 mm	6.57 s	5.59 s	5.4 s
CN[C@@H]1[C@H](O[C@H]2[C@H](O[C@H]3[C@H](O)[C@@H](O)[C@H](N=C(N)N)[C@@H](O)[C@@H]3N=C(N)N)O[C@@H](C)[C@]2(O)C=O)O[C@@H](CO)[C@H](O)[C@H]1O [STREPTOMYCIN]	–	25 mm	–	25 mm	–	21 mm	21 mm	–	–	–	–	–
